Results from ChEMBL document CHEMBL1629505, “Antiarrhythmic, serotonin antagonist and antianxiety activities of novel substituted thiophene derivatives synthesized from 2-amino-4,5,6,7-tetrahydro-N-phenylbenzo[b]thiophene-3-carboxamide” (Eur J Med Chem, 2010).

Key:
[1] = Acute toxicity in rat; format: organism-based; settings: in vivo
Rattus norvegicus = assay: Antiarrhythmic activity in aconitine-intoxicated iv dosed Ivanovas rat assessed as inhibition of ventricular dysfunction; format: functional, Heart
Outline: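 Male Ivanovas rats (300–350 g) were anaesthetised with urethane 1.25 g/kg ip. Compound was given iv at 5 mg/kg 5 min before saphenous vein infusion of aconitine ([…], 0.1 ml/min). Lead II ECG was recorded every 30 s. Read-out was aconitine per 100 g causing ventricular extrasystoles, tachycardia and fibrillation versus untreated controls. Used 24 rats/compound; Student's t-test.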

Mus musculus = assay: Antianxiety activity in ip dosed Albino mouse assessed as increase in locomotor activity after 30 mins relative to Diazepam; format: functional

Compound	LD50 [1] [mg/kg]	LD100 increase (Rattus norvegicus) [%]	Ratio (Mus musculus)
COc1cccc(-n2c(/C=C/c3ccccc3)nc3sc4c(c3c2=O)CCCC4)c1	243	82	7
N=c1oc(/C=C/c2ccccc2)nc2sc3c(c12)CCCC3	244	80.1	6
COc1cccc(-n2nnc3sc4c(c3c2=O)CCCC4)c1	124	75	4
COc1cccc(NC(=O)c2c(NC(=O)c3ccccc3)sc3c2CCCC3)c1	236	67.9	2
CCN(CC)CC(=O)Nc1c(C)cccc1C [LIDOCAINE]	–	65	–
N#Cc1c(N2C(=O)C=CC2=O)sc2c1CCCC2	234	–	3
COc1cccc(NC(=O)c2c(NC(=O)/C=C/c3ccccc3)sc3c2CCCC3)c1	276	74.6	5
N#Cc1c(NC(=S)NC(=O)c2ccccc2)sc2c1CCCC2	175	84	10
N#Cc1c(-n2c(O)csc2=N)sc2c1CCCC2	274	82.1	12
N=c1oc(-c2ccccc2)nc2sc3c(c12)CCCC3	224	68.15	3
N=c1c2c3c(sc2nc(S)n1C(=O)c1ccccc1)CCCC3	221	84.3	5
COc1cccc(-n2c(=S)[nH]c3sc4c(c3c2=O)CCCC4)c1	210	76	3
COc1cccc(NC(=O)c2c(N)sc3c2CCCC3)c1	121	–	4
N#Cc1c(NC(=O)/C=C/c2ccccc2)sc2c1CCCC2	186	77.5	5
COc1cccc(-n2c(-c3ccccc3)nc3sc4c(c3c2=O)CCCC4)c1	136	70.1	5
N#Cc1c(/N=C/c2ccccc2)sc2c1CCCC2	246	73.6	2
O=C1CC2(CCCC2)CC(=O)N1CCCCN1CCN(c2ncccn2)CC1 [BUSPIRONE]	113	–	–
CCN(CC)CCNC(=O)c1ccc(N)cc1 [PROCAINAMIDE]	–	65	–
N#Cc1c(N)sc2c1CCCC2	152	–	1
N#Cc1c(N2C(=S)N=C(c3ccccc3)OC2c2ccccc2)sc2c1CCCC2 (centres undefined)	297	84	16
N#Cc1c(NC(=O)CCl)sc2c1CCCC2	194	73.1	3
